Measurements pooled from the literature.
Compare with care: the assays were run in different laboratories.
Target: Alpha-2B adrenergic receptor (ADRA2B, Homo sapiens, UniProt P18089)
Tested at: 10 µM
One construct used (P18089 1-450): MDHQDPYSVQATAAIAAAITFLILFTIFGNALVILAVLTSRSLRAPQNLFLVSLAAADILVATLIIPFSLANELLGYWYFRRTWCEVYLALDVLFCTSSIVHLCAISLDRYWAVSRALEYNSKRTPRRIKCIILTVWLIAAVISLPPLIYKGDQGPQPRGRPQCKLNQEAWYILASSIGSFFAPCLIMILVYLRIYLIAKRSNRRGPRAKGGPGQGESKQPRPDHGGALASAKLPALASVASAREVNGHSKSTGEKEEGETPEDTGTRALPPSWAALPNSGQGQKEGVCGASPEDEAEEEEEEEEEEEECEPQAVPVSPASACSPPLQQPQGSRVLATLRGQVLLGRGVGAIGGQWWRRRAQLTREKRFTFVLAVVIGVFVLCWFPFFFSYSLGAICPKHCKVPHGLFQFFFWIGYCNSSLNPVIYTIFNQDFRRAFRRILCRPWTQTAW

With `CCCNc1nc2ccccc2n1Cc1ccc(Cl)cc1` the inhibition was 83% (ligand displacement).
For `Oc1cccc(Nc2nc(-c3ccc(F)cc3F)cs2)c1`, the inhibition was -29.7% (cell-free assay).
`CN(C)C(=O)Cn1cc(-c2nc(C3(c4ccc(-c5cnc(N)nc5)cc4)CC3)no2)cn1` gave an inhibition of -3.57% (cell-free assay).
For `O=C1c2ccccc2C(=O)N1CC#Cc1ccc2c(c1)C=C([N+](=O)[O-])C(C(F)(F)F)O2` (stereo not drawn), the inhibition was 70% (ligand displacement, radioligand).
The inhibition of `COc1cc(NC(C)=O)c(Cl)cc1C(=O)Nc1nccs1` is reported as -12.7% (cell-free assay).
The inhibition of `CCN(CC)c1ccc(C2Nc3ccc(C(=O)c4ccccc4)cc3NC3=C2C(=O)CC(C)(C)C3)cc1` (stereo not drawn) is reported as -8% (ligand displacement, radioligand).
For `O=[N+]([O-])C1=Cc2cc(I)ccc2OC1C(F)(F)F` (stereo not drawn), the inhibition was 66% (ligand displacement, radioligand).
The inhibition of `N#Cc1cc(Cn2c(N3CCCC3)nc3ccccc32)ccc1F` is reported as 18.7% (ligand displacement).
With `O=C(NNS(=O)(=O)c1ccccc1F)c1cc(F)cc(-c2ccccn2)c1` the inhibition was -3.78% (cell-free assay).
